Measured values as given in ChEMBL document CHEMBL4346736, “Anti-proliferative activity and structure-activity relationship of honokiol derivatives” (Bioorg Med Chem, 2019).

Assays:
K562 [1] = assay: Antiproliferative activity against human K562 cells after 48 hrs by MTT assay; type: functional, cell-based; settings: K562, 48 h
In short: (§1)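 Cells from the Institute of Cell Biology, CAS (Shanghai), grown in RPMI-1640 with 10% FBS and 100 U/mL penicillin-streptomycin at 37 °C under 5% CO2. Cells were exposed to compounds for 48 h, and viability was read by MTT (or MTS). IC50, the concentration giving 50% inhibition, was calculated by the Logit method. Data are representative of 3 independent experiments.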

A549 [2] = assay: Antiproliferative activity against human A549 cells after 48 hrs by MTT assay; type: functional, cell-based; settings: A549, 48 h; in short: as §1
HepG2 [3] = assay: Antiproliferative activity against human HepG2 cells after 48 hrs by MTT assay; type: functional, cell-based; settings: HepG2, 48 h; in short: as §1
[4] = Partition coefficient, log P of the compound; type: physicochemical; settings: octanol/water
A549 [5] = assay: Antiproliferative activity against human A549 cells by MTT assay; type: functional, cell-based; in short: as §1
K562 [6] = assay: Antiproliferative activity against human K562 cells by MTT assay; type: functional, cell-based; in short: as §1
HepG2 [7] = assay: Antiproliferative activity against human HepG2 cells; type: functional, cell-based; in short: as §1
K562 [8] = assay: Antiproliferative activity against human K562 cells; type: functional, cell-based; in short: as §1
HUVEC = assay: Antiproliferative activity against human HUVEC cells after 48 hrs by MTT assay; type: cell-based; in short: as §1
[9] = Selectivity index, ratio of IC50 for HUVEC to IC50 for human K562 cells; type: toxicity; settings: HUVEC versus K562 cells, read-out: Ratio IC50
In short: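 K562 tumor cells and HUVEC grown in RPMI-1640 with 10% FBS and penicillin-streptomycin at 37 °C under 5% CO2. Viability was read by MTT or MTS assay, with tumor cells exposed to compounds for 48 h. IC50 values came from the Logit method across 3 independent experiments. The index is HUVEC IC50 divided by K562 IC50.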

[10] = Antiproliferative activity against human SPCA1 cells by MTT assay; type: functional, cell-based
HepG2 [11] = assay: Antiproliferative activity against human HepG2 cells after 72 hrs by MTT assay; type: functional, cell-based; settings: HepG2, 72 h
HCT-116 = assay: Antiproliferative activity against human HCT116 cells after 72 hrs by MTT assay; type: functional, cell-based; settings: HCT-116, 72 h
NCI-H1975 = assay: Antiproliferative activity against human NCI-H1975 cells after 72 hrs by MTT assay; type: functional, cell-based; settings: NCI-H1975, 72 h
HepG2 [12] = assay: Antiproliferative activity against human HepG2 cells after 24 hrs by MTT assay; type: functional, cell-based; settings: HepG2, 24 h
A549 [13] = assay: Antiproliferative activity against human A549 cells after 24 hrs by MTT assay; type: functional, cell-based; settings: A549, 24 h
K562 [14] = assay: Antiproliferative activity against human K562 cells after 24 hrs by MTT assay; type: functional, cell-based; settings: K562, 24 h
[15] = Antiproliferative activity against […] cells after 24 hrs by MTT assay; type: functional, cell-based; settings: LL/2, 24 h
[16] = Antiproliferative activity against human SPCA1 cells after 24 hrs by MTT assay; type: functional, cell-based; settings: SPCA1, 24 h
[17] = Antiproliferative activity against mouse C26 cells; type: functional, cell-based
HeLa = assay: Antiproliferative activity against human HeLa cells; type: functional, cell-based
A2780 = assay: Antiproliferative activity against human A2780 cells after 24 hrs by MTT assay; type: functional, cell-based; settings: A2780, 24 h

Structure (SMILES)	IC50 (K562 [1]) [µM]	IC50 (A549 [2]) [µM]	IC50 (HepG2 [3]) [µM]	logP [4]	further results
C=CCc1cc(N=O)c(O)c(-c2cc(CC=C)c(O)c(N=O)c2)c1	> 128	> 128	> 128	4.45	
C=CCc1cc(CN2CCC(N)CC2)c(O)c(-c2cc(CC=C)c(O)c(CN3CCC(N)CC3)c2)c1				2.79	IC50 (HepG2 [7]): 17 µM; IC50 (K562 [8]): 9.1 µM
C=CCc1cc2c(c(-c3cc(CC=C)c4c(c3)NC(=O)CO4)c1)OCC(=O)N2	7.08	37	27.4	3.29	IC50 (HUVEC): 82.1 µM; selectivity ratio [9]: 11.6
C=CCc1cc(C=O)c(O)c(-c2cc(C=O)c(O)c(CC=C)c2)c1				4.23	IC50 (A549 [5]): > 77.6 µM; IC50 (K562 [6]): 32.6 µM; IC50 [10]: 31.4 µM
OCC(O)Cc1ccc(O)c(-c2ccc(O)c(CC(O)CO)c2)c1 (centres undefined)	> 128	> 128	> 128	1.16	
C=CCc1ccc(O)c(-c2ccc3oc(C)cc3c2)c1	67.9	71.5	107	4.79	
C=CCc1cc(NC(C)=O)c(O)c(-c2cc(CC=C)c(O)c(NC(C)=O)c2)c1	> 128	> 128	> 128	3.09	
C=CCc1cc(CN2CCC(O)CC2)c(O)c(-c2cc(CC=C)c(O)c(CN3CCC(O)CC3)c2)c1				2.31	IC50 (HepG2 [7]): > 40 µM; IC50 (K562 [8]): 25.5 µM
CCCc1cc(C)c(O)c(-c2cc(C)c(O)c(CCC)c2)c1	26.2	29.2	34.5	6.51	
C=CCc1cc(CN2CCOCC2)c(O)c(-c2cc(CC=C)c(O)c(CN3CCOCC3)c2)c1				3.95	IC50 (HepG2 [7]): > 40 µM; IC50 (K562 [8]): > 40 µM
C=CCc1cc(N)c(O)c(-c2cc(N)c(O)c(CC=C)c2)c1	> 128	> 128	> 128	3.62	
C=CCc1ccc(O)c(-c2ccc3c(c2)CC(C)O3)c1 (centres undefined)	126	116	126	4.65	
C=CCc1cc(-c2cc(CC=C)c(O)c([N+](=O)[O-])c2)c(O)c([N+](=O)[O-])c1	> 128	> 128	> 128	4.57	
O=Cc1ccc(O)c(-c2ccc(O)c(CC3CO3)c2)c1 (centres undefined)				3.16	IC50 (HepG2 [11]): > 40 µM; IC50 (HCT-116): > 40 µM; IC50 (NCI-H1975): > 40 µM
C=CCc1cc(NC(=O)CCl)c(O)c(-c2cc(CC=C)c(O)c(NC(=O)CCl)c2)c1	21.6	29.3	19.1	4.22	
C=CCc1cc(CN(C)C)c(O)c(-c2cc(CC=C)c(O)c(CN(C)C)c2)c1	31.6	60.8	47.5	4.26	
C=CCc1cc(CN2CCSCC2)c(O)c(-c2cc(CC=C)c(O)c(CN3CCSCC3)c2)c1				5.03	IC50 (HepG2 [7]): > 40 µM; IC50 (K562 [8]): > 40 µM
CCCc1ccc(O)c(-c2ccc3c(c2)CC(C)O3)c1 (centres undefined)	72.9	96.1	122	5.13	
CCCc1ccc(O)c(-c2ccc(O)c(CCC)c2)c1	18.2	30.4	30.8	5.97	
CCCc1ccc(O)c(-c2ccc3oc(C)cc3c2)c1	73.9	61.9	88.3	5.27	
C=CCc1cc(CN2CCN(C)CC2)c(O)c(-c2cc(CC=C)c(O)c(CN3CCN(C)CC3)c2)c1				4.04	IC50 (HepG2 [7]): > 40 µM; IC50 (K562 [8]): > 40 µM
C=CCc1cc(NC(=O)C=C)c(O)c(-c2cc(CC=C)c(O)c(NC(=O)C=C)c2)c1	5.04	16.6	19.1	4.3	IC50 (HUVEC): 57.8 µM; selectivity ratio [9]: 11.5

Further lines, with some results ahead:

IC50 (K562 [1]) [µM]	IC50 (A549 [2]) [µM]	IC50 (HepG2 [3]) [µM]	logP [4]	Structure (SMILES)	further results
			4.72	C=CCc1cc(C=O)c(O)c(-c2ccc(O)c(CC=C)c2)c1	IC50 (A549 [5]): > 85 µM; IC50 (K562 [6]): 54.6 µM
32.5	25.7	31.1	6.43	C=CCc1ccc(O)c(-c2cc(CC=C)c(O)c(C(C)(C)C)c2)c1	
			3.7	C=CCc1ccc(O)c(-c2ccc(O)c(CC(O)COC)c2)c1 (centres undefined)	IC50 (HepG2 [11]): > 40 µM; IC50 (HCT-116): > 40 µM; IC50 (NCI-H1975): > 40 µM
			3.7	C=CCc1ccc(O)c(-c2ccc(O)c(CC(CO)OC)c2)c1 (centres undefined)	IC50 (HepG2 [11]): > 40 µM; IC50 (HCT-116): > 40 µM; IC50 (NCI-H1975): > 40 µM
			5.1	C=CCc1ccc(O)c(-c2ccc(O)c(/C=C\C)c2)c1	IC50 (HepG2 [11]): 31.6 µM; IC50 (HCT-116): 19.9 µM; IC50 (NCI-H1975): 39.8 µM
100	90.4	25.3	3.08	C=CCc1ccc(O)c(-c2ccc(O)c(CC(O)CO)c2)c1 (centres undefined)	
23.9		34.3	5	C=CCc1ccc(O)c(-c2ccc(O)c(CC=C)c2)c1 [HONOKIOL]	selectivity ratio [9]: 2.2; IC50 (HepG2 [11]): 33.9 µM; IC50 (HCT-116): 19.1 µM; IC50 (HepG2 [12]): 32.9 µM; IC50 (A549 [13]): 34.1 µM; IC50 (K562 [14]): 22.1 µM; IC50 [15]: 65.3 µM; IC50 [16]: 37.3 µM; IC50 (A549 [5]): 29.7 µM; IC50 (K562 [6]): 28.4 µM; IC50 [10]: 41.3 µM; IC50 [17]: 65.1 µM; IC50 (HeLa): 62 µM
			4.51	C=CCc1ccc(O)c(-c2cc(C=O)c(O)c(CC=C)c2)c1	IC50 (HepG2 [12]): 20.2 µM; IC50 (A549 [13]): 34.1 µM; IC50 (K562 [14]): 11.6 µM; IC50 [15]: 31.3 µM; IC50 (A2780): 17.8 µM; IC50 [16]: 37.3 µM; IC50 (A549 [5]): 49 µM; IC50 (K562 [6]): 19.7 µM; IC50 [10]: 22.8 µM
			4.27	C=CCc1cc(CO)c(O)c(-c2ccc(O)c(CC=C)c2)c1	
			5.07	C=CCc1ccc(O)c(-c2ccc(OC)c(CC=C)c2)c1 [METHYLHONOKIOL]	
			5.35	C=CCc1ccc(OC)c(-c2ccc(OC)c(CC=C)c2)c1	
